Screens from PubChem BioAssay.
An excerpt weighted towards active compounds, which were near 1.7% of everything screened.
Rpn11 block = Rpn11 (PSMD14) deubiquitinase inhibitors, primary screen, biochemical, fluorescence polarization, uHTS; calls only at 20 µM; AID 588493, 2011; 26S proteasome non-ATPase regulatory subunit 14 (Homo sapiens), O00487; 0.59% of 360,000 active; human 26S proteasome, Ub4-pepOG fluorescence polarization; 20S core pre-blocked with epoxomicin;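 active means inhibition at 20 µM, scaled to each plate's controls, above about 33%, limit read from the data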
CSN deneddyl inh = inhibitors of CSN-mediated cullin deneddylation, primary screen, biochemical, fluorescence polarization, uHTS | COP9 signalosome complex subunit 5 (Homo sapiens), Q92905 | Purified CSN, SCF-Nedd8-OG deneddylation | inhibition, % at 12.5 µM | 0.38% of 360,000 active | AID 651999, 2013;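 active means pattern-corrected inhibition above about 35%, with an unprinted fluorescence ratio check between 0.5 and 1.5, limit read from the data, passing the limit was not always enough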;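 further: 0% = enzyme with substrate and 100% = substrate without enzyme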
Target sequence (Q92905 whole entry, looked up, one chain of several): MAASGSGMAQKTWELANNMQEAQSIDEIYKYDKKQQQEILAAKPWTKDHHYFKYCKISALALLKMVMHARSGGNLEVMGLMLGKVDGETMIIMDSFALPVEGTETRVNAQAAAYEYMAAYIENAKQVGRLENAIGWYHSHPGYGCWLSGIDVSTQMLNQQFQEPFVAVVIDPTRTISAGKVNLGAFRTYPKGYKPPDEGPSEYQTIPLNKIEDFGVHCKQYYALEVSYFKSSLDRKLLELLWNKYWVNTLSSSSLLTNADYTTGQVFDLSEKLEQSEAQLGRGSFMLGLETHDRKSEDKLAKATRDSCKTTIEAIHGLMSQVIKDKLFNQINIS
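Assay system: purified human Csn5 enzyme expressed in HEK293T cells; Input: 0.24 nM Csn5 enzyme, final concentration; Reagent: 10 nM SCFSkp2-Nedd8OG; Compound dosing: 12.5 µM single point; Times: reaction 90 min, room temperature; Technique: fluorescence polarization readout.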
TPT1 inhibitor = Candida albicans TPT1 enzyme inhibitors, primary screen, biochemical, fluorescence polarization; tRNA 2'-phosphotransferase TPT1 (Candida albicans SC5314); inhibition, % at 5 µM; 0.81% of 300,000 active; recombinant caTPT1, FP RNA substrate dephosphorylation;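 active means inhibition above the mean of all tested compounds plus 3 SD, set per screening campaign, cut at about 24% in these data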;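 further: plate controls were DMSO alone for no effect and ferristatin control at 100 nM for full effect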
IDE cell activ = human IDE activators in live cells, primary screen, fluorescence polarization, HEK cells, FAbeta-B substrate; Insulin-degrading enzyme (Homo sapiens), P14735; FAbeta-B cleavage; 0% vehicle, 100% cell-free pure enzyme wells; activation, % at 5.96 µM; 0.073% of 340,000 active; AID 493087, 2011;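 active means activation above the mean of all tested compounds plus 3 SD, set per screening campaign, cut at about 17% in these data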
HNF4A DNA FP = change in binding of human HNF4A to DNA, primary screen, biochemical, fluorescence polarization, FITC-DNA. Hepatocyte nuclear factor 4-alpha (Homo sapiens), P41235. 1 h. activity change, % at 10 µM. 0.3% of 360,000 active. AID 1224865, 2016; in the data active means activity change above about 30%, passing the limit was not always enough
IDE inh = human IDE inhibitors in live cells, primary screen, fluorescence polarization, HEK cells, FAbetaB substrate; Insulin-degrading enzyme (Homo sapiens), P14735; 0.41% of 320,000 active; AID 434962, 2010; FAbetaB cleavage; inhibition, % at 5.59 µM;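 active means percent inhibition above the average of all tested compounds plus 3 SD, set per screening campaign, cut at about 16% in these data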;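 further: IDE supplied by intact live HEK cells; FP after avidin binding of uncleaved biotin substrate so inhibition keeps polarization high; 0% = DMSO wells and 100% = 60 µM reference IDE inhibitor Ii1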
TPT1 inh confirm = Candida albicans TPT1 inhibitors, confirmation, biochemical, fluorescence polarization, triplicate. 74% of 2,400 active. shares compounds with TPT1 inhibitor. inhibition, % at 5 µM. AID 2149, 2009. recombinant caTPT1, RNase T1 coupled;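 active means inhibition above the primary screen limit, the mean inhibition of all tested compounds plus 3 SD, cut at about 25% in these data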
RNase T1 counter = RNase T1 inhibitors, counter-screen for TPT1 inhibitor project, biochemical, fluorescence polarization; shares compounds with TPT1 inhibitor; RNase T1 cleavage, 1536-well; inhibition, % at 5 µM; 83% of 2,400 active; AID 2153, 2009;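 active means inhibition above the solvent-only control well mean plus 3 SD, limit set per screening run, cut at about 23% in these data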;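 further: plate controls were DMSO wells with enzyme for no effect and wells without RNase T1 for full effect; inhibitors block cleavage so intact labeled substrate keeps polarization high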
Target sequence (P00651 whole entry, looked up): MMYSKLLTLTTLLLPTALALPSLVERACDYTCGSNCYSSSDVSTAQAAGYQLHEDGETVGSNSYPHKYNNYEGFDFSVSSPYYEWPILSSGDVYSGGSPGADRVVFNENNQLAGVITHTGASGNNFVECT
The depositor's hits bear a star; i = inactive; nt = no result given; + = active, no number.

SMILES | Rpn11 block | CSN deneddyl inh | TPT1 inhibitor | IDE cell activ | HNF4A DNA FP | IDE inh | TPT1 inh confirm | RNase T1 counter
CC(=O)Nc1sc(/C(C#N)=C\c2cccc(Cl)c2)nc1-c1ccc(C)cc1 | nt | 39 | 36* | -8 | 32 | 8 | 36* | 48*
CC1N(C)c2cccc3cccc(c23)N1C | + | 3 | 32* | 5 | 32 | 2 | 6 | 7
COc1ccc(N2CCN(C(=O)c3ccc4c(c3)NC(=O)C(CSCc3c(F)cccc3Cl)N4)CC2)cc1 (configuration not stated) | nt | nt | 66* | nt | nt | 8 | 12 | 19
O=[N+]([O-])c1cccc(C2NCC(c3ccccc3Cl)c3c2[nH]c2ccccc32)c1 (configuration not stated) | i | -4 | 131* | 6 | -3 | 13 | 10 | 13
CCN(CC)c1nc(C)c(C(=S)Nc2cc([N+](=O)[O-])ccc2Cl)s1 | nt | 27 | 28* | -11 | 47* | 2 | 61* | 73*
Cc1nc2ccccc2c2oc(C(=O)N3CCN(C4CCCCC4)CC3)cc12 | i | 1 | -8 | -4 | 0 | -1 | nt | nt
CN(Cc1ccccc1)C(=O)c1ccc2nc([C@H]3C[C@H](O)[C@@H](CO)O3)[nH]c2c1 | i | -3 | nt | nt | 1 | nt | nt | nt
NC(=O)CC(NC(=O)Cc1ccc(Br)cc1)c1ccc(NC2CCCCCC2)c([N+](=O)[O-])c1 (configuration not stated) | nt | 12 | 24 | 0 | 31 | 0 | nt | nt
Cc1cccc(N2CCN(C(=O)c3ccc(N4CCCC4=O)cc3)CC2C)c1 (configuration not stated) | i | 1 | 1 | 0 | 2 | 11 | nt | nt
CCOC(=O)N1CCN(C(=O)c2ccc(CS(=O)Cc3ccccc3Cl)o2)CC1 (configuration not stated) | i | 4 | -1 | 3 | -3 | 1 | nt | nt
Cc1ccc(S(=O)(=O)NCc2ccc(C(=O)N3CCCC3)cc2)cc1 | i | 4 | 33* | -2 | 4 | 3 | 6 | 10
CC(=O)C1=NN(c2ccccc2)C(c2ccc3c(c2)OCO3)N1c1ccccc1 (configuration not stated) | i | 3 | 27* | 1 | 11 | 1 | 46* | 59*
O=C(Nc1ccccc1)Nc1n[nH]c2nnc(-c3ccccc3)c(-c3ccccc3)c12 | i | -4 | -3 | 0 | -2 | 6 | nt | nt
CNc1ccc(Br)cc(C(=O)/C=C/c2ccc(Cl)cc2Cl)c1=O | i | 30 | 69* | -4 | 9 | -5 | 58* | 72*
NS(=O)(=O)c1cc2c(cc1Cl)NC(Cc1ccccc1)NS2(=O)=O (configuration not stated) | i | 6 | 43* | 4 | 6 | 0 | 5 | 12
NC(=O)N/N=C/c1coc2ccc(O)cc2c1=O | i | 4 | -2 | 4 | -2 | 0 | nt | nt
COCCC(=O)N1CCCC(N2CCN(c3ccc(F)cc3)CC2)C1 (configuration not stated) | i | -4 | 1 | 4 | -2 | 0 | nt | nt
COC(=O)C(C)n1nnc2sc(-c3ccccc3)cc2c1=O (configuration not stated) | i | 0 | 26* | -1 | 2 | 1 | 27* | 33*
Cc1cc(C)c(NC(=O)Cn2nnc(C(=O)NCCc3ccccc3)c2N)c(C)c1 | i | 8 | -4 | -3 | -1 | 1 | nt | nt
C=CCNC(=O)c1cc(-c2ccccc2)sc1N | nt | 13 | nt | nt | 11 | nt | nt | nt
CN(C)S(=O)(=O)c1ccc(Cl)c(C(=O)OCC(=O)NC(=O)c2cccn2C)c1 | i | -13 | 125* | -1 | 3 | -1 | 10 | 12
Cc1ccc(Nc2nc3ccccc3c(=O)s2)cc1C | i | -10 | 0 | 1 | 1 | 0 | nt | nt
O=c1[nH]c2ccccc2nc1/C=C/c1ccc(F)cc1 | nt | 18 | 57* | -1 | 44* | 0 | 74* | 83*
Cc1ccc(SC/C(O)=C(\C#N)c2nc3ccccc3n2C)cc1 | i | 1 | -6 | 0 | -1 | -1 | nt | nt
CCN(CC)c1ccc(/C=C/c2cc(-c3ccccc3)c3ccccc3n2)cc1 | nt | 92 | 94* | -6 | 99 | 5 | 87* | 90*
SMILES | Rpn11 block | CSN deneddyl inh | TPT1 inhibitor | IDE cell activ | HNF4A DNA FP | IDE inh | TPT1 inh confirm | RNase T1 counter
CSc1nc2nc(C)cc(-c3ccccc3)n2n1 | i | -3 | -1 | -6 | -5 | 8 | nt | nt
CCn1c(O)c(/C=N/N=C/c2ccccc2)c2ccc(C3=NNC(=O)CC3)cc21 | nt | -77 | 61* | -2 | -10 | -3 | 72* | 84*
Cc1cccc(NC(=O)CN2C(=O)N/C(=C/c3ccc(C)s3)C2=O)c1 | nt | 24 | 83* | 1 | 60* | 8 | 100* | 108*
CC(=O)c1sc2nc(CSc3nnnn3-c3ccccc3)[nH]c(=O)c2c1C | nt | 46* | 71* | -13 | 38* | 14 | 69* | 81*
O=C(N/N=C\c1c(O)ccc2ccccc12)c1cncc(Br)c1 | nt | -76 | 136* | 47* | 140 | 11 | 151* | 138*
O=c1c(/C=C(\O)c2ccc(F)cc2)nc2ccccc2n1-c1ccccc1 | nt | 12 | 62* | -2 | 20 | 2 | 79* | 75*
CCCCN1C(=O)/C(=C/C=C2\N(C)c3ccccc3C2(C)C)SC1=S | nt | nt | 196* | nt | nt | 14 | 134* | 124*
CCOC(=O)C1=C(C)N(C)C(C)=C(C(=O)OCC)C1c1ccc(C(=O)OC)cc1 | i | 4 | -4 | 3 | 2 | 2 | nt | nt
CCN(CC(=O)Nc1ccc(C(=O)OC)cc1)Cc1ccccc1 | i | -3 | 46* | 4 | -4 | 7 | 8 | 10
